Tested on: A673
Experiment: Induction of apoptosis in human A673 cells assessed as caspase-3 activation after 24 hrs by luminescence assay
Type: functional, cell-based
Conditions: A673, 24 h
Summary of the method: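 Caspase-3/7 activation measured with a Caspase-Glo 3/7 luminescent assay. Cells were plated as for the high-throughput viability assay and exposed for 24 h to serial dilutions. EC50 was obtained from the dose-response.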

Nc1nc(Nc2ccc(S(N)(=O)=O)cc2)sc1C(=O)c1ccccc1[N+](=O)[O-]
EC50: 410 nM

Reference: ChEMBL document CHEMBL2375244 (J Med Chem, 2013)
